Measurements taken from ChEMBL document CHEMBL1141669, “Nitrile analogs of meperidine as high affinity and selective sigma-1 receptor ligands” (Eur J Med Chem, 2008).
pKi: −log10 of the molar value.

Key:
[1] = target: Kappa-type opioid receptor (Homo sapiens, UniProt P41145); experiment: Binding affinity to kappa opioid receptor
Mu-type opioid receptor = Mu-type opioid receptor (Homo sapiens, UniProt P35372); experiment: Binding affinity to mu opioid receptor
[2] = target: Sigma non-opioid intracellular receptor 1 (Rattus norvegicus, UniProt Q9R0C9); experiment: Displacement of [3H](+)-pentazocine from sigma 1 opioid receptor in rat brain cerebellum; type: tissue-based
Sigma non-opioid intracellular receptor 1, sequence (Q9R0C9 whole entry): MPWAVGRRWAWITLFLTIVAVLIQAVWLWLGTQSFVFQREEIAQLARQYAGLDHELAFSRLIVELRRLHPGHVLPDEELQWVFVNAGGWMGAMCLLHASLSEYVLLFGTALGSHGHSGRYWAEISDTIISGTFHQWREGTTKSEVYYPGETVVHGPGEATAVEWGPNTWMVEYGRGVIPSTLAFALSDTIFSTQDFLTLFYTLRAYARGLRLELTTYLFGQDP
Summary of the method: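 σ1 radioligand binding with 5 nM [3H](+)-pentazocine in 50 mM Tris–HCl, pH 8.0. Nonspecific binding defined with 10 µM haloperidol. Test ligand at twelve concentrations, 120 min at 25 °C.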

[3] = target: Delta-type opioid receptor (Homo sapiens, UniProt P41143); experiment: Binding affinity to delta opioid receptor
Delta-type opioid receptor, sequence (P41143 whole entry): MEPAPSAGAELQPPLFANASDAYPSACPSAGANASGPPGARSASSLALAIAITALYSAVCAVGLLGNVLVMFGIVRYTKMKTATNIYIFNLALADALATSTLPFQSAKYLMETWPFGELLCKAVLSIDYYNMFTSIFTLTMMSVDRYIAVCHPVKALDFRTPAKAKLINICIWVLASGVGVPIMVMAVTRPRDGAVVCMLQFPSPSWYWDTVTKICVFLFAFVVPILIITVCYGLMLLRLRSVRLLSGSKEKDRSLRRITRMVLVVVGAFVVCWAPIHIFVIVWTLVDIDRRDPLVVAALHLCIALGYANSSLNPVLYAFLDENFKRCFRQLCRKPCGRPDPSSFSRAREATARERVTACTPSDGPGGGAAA

[4] = Displacement of [3H]ditolylguanidine from sigma 2 opioid receptor in rat brain cerebellum; type: tissue-based
Summary of the method: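 σ2 sites labeled with 3 nM [3H]di-o-tolylguanidine, with 300 nM (+)-pentazocine present to mask σ1, in 50 mM Tris–HCl, pH 8.0. Nonspecific binding taken with 10 µM haloperidol. Twelve test-ligand concentrations, incubated 120 min at 25 °C.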

Rattus norvegicus = organism: Rattus norvegicus; experiment: Selectivity ratio of Ki for rat sigma 2 opioid receptor to Ki for rat sigma 1 opioid receptor

Mu-type opioid receptor, sequence (P35372 whole entry): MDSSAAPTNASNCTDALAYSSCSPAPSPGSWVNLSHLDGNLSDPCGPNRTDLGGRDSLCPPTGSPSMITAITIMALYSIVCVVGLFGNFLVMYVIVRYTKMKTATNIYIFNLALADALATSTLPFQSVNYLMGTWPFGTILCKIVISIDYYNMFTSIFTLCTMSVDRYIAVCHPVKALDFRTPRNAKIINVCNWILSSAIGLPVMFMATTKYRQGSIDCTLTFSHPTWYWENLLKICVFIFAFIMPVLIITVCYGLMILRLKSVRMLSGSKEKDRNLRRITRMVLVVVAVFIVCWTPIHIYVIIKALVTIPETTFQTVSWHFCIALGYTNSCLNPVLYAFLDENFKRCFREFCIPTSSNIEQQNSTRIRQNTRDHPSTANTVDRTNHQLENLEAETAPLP
Kappa-type opioid receptor, sequence (P41145 whole entry): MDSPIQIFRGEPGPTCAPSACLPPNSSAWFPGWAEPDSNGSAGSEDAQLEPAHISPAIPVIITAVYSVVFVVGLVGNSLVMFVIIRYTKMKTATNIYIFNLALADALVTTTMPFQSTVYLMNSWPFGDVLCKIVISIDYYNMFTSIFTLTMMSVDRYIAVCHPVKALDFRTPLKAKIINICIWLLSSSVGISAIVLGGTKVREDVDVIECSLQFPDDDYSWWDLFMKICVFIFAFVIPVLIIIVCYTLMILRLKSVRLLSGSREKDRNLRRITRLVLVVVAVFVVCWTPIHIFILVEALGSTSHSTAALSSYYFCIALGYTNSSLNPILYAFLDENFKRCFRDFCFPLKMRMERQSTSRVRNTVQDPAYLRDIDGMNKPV

| Compound | pKi [1] | pKi (Mu-type opioid receptor) | pKi [2] | pKi [3] | pKi [4] | Ratio Ki (Rattus norvegicus) |
| --- | --- | --- | --- | --- | --- | --- |
| N#CC1(c2ccccc2)CCN(CCCCc2ccccc2)CC1 | < 5.00 | 5.01 | 7.31 | < 5.00 | 5.88 | 27 |
| N#CC1(c2ccccc2)CCN(CCCc2ccccc2)CC1 | – | – | 9.42 | – | 7.34 | 120 |
| N#CC1(c2ccccc2)CCN(Cc2ccccc2)CC1 | < 5.00 | 5.23 | 9.39 | < 5.00 | 6.18 | 1600 |
| c1ccc(CCN2CCCCC2)cc1 [1-PHENETHYLPIPERIDINE] | – | – | 7.52 | – | 6.86 | 5 |
| C=C(C)CN1CCC(C#N)(c2ccccc2)CC1 | < 5.00 | < 5.00 | 8.43 | 5.30 | 6.32 | 130 |
| C=CCN1CCC(C#N)(c2ccccc2)CC1 | < 5.00 | < 5.00 | 8.66 | < 5.00 | 6.18 | 300 |
| N#CC1(c2ccccc2)CCN(CCc2ccccc2)CC1 | – | – | 8.48 | – | 6.93 | 36 |
| c1ccc(CCN2CCN(c3ccccn3)CC2)cc1 | – | – | 6.49 | – | 6.77 | 0.53 |
| CN1CCC(C#N)(c2ccccc2)CC1 | < 5.00 | < 5.00 | 6.95 | < 5.00 | 5.67 | 19 |
| CC(C)CN1CCC(C#N)(c2ccccc2)CC1 | – | – | 9.46 | – | 7.20 | 180 |
| CCCN1CCC(C#N)(c2ccccc2)CC1 | – | – | 8.77 | – | 6.84 | 84 |
